Compound activity from PubChem BioAssay.
This is a sample that favours compounds with a hit; in the whole collection about 2.5% have one here.
PAX8 inh HTS: lowers PAX8-driven luciferase in RMG-I cells; RMG-I TPO-luciferase reporter, SteadyGlo, 24 h; inhibition, % at 12.6 µM; 360,000 compounds, 1.2% hits; AID 652154;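 active means mean replicate inhibition at least 60% with every replicate also reaching 60%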;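 further: luciferase light reporting Pax8 driven TPO promoter activity; plate controls were median of neutral control wells for no effect and mitoxantrone controls for full effect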
FN deposition inh: fibronectin deposition inhibition; AH1F fibroblasts, Alexa488-fibronectin deposition fluorescence, overnight; inhibition, % at 12.6 µM; 350,000 compounds, 0.086% hits; AID 743247;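 active means mean inhibition across replicates of 30% or more, regardless of how many single replicates reach that level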;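 further: positive control wells lacked labelled fibronectin entirely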
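Test system: AH1F fibroblast monolayer depositing Alexa488-labelled fibronectin into matrix. Input: 10000 cells per well. Technique: fluorescence, ex 485 nm, em 525 nm. Buffer or medium: DMEM plus 2% serum, read in PBS. Timing: 1 h cell adhesion before compound, then overnight fibronectin incubation. Compound: single dose, pinned. Read-out basis: inhibition from reduced deposited-fibronectin fluorescence.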
N-glyco inh: blocks N-linked glycosylation in D54 reporter cells. 360,000 compounds, 0.23% hits. reporter increase, % at 12.5 µM. D54 ERlucT glycosylation luciferase reporter, 24 h; percent of 100 nM tunicamycin response;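 active means mean luciferase reporter signal, scaled so untreated is 0 and the glycosylation-blocking control 100, at or above a set limit in every replicate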;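 further: luciferase carries N-glycosylation sites so blocking glycosylation raises the light; 0% = median of neutral control wells and 100% = median of 100 nM tunicamycin wells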
MLL AF4-AF9 inh: blocks AF4 peptide binding to human AF9; P42568; 350,000 compounds, 0.47% hits; AlphaScreen, biotin-AF4 peptide binding to FLAG-AF9; inhibition, % at 10 µM;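 active means every replicate reaching a set inhibition limit, whatever the replicate mean, cut at about 25% in these data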;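 further: 0% = plate neutral control median and 100% = total signal loss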
Target sequence (P42568 whole entry, looked up): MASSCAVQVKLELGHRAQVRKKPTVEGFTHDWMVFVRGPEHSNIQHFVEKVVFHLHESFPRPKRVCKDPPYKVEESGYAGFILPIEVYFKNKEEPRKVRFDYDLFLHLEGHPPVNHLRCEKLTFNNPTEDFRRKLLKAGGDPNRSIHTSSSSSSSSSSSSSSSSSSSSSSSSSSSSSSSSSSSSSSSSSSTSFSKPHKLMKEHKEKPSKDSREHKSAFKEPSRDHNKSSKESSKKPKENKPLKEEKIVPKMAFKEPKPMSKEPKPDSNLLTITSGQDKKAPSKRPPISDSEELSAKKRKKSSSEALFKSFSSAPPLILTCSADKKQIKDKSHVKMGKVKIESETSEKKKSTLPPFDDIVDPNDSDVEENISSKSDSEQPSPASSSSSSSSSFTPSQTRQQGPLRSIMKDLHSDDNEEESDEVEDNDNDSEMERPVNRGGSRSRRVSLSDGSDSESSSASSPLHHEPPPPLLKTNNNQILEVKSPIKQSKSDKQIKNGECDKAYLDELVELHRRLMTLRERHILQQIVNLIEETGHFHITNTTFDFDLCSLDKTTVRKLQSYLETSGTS
HIV Env fusion: inhibitors of HIV Env-mediated cell fusion. inhibition, % at 12.3 µM. HeLa-JRFL Env/CEM21 cell fusion, luciferase. 360,000 compounds, 1.1% hits;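 active means mean replicate inhibition score of at least 50 and every replicate individually at or above 50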;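 further: 0% = plate neutral controls and 100% = maraviroc near 300 nM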
EWS-Fli inh: blocks EWS/Fli oncoprotein-driven transcription | inhibition, % at 12.6 µM | 350,000 compounds, 0.67% hits | A673 NR0B1-luciferase reporter, viability-normalised;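 active means mean inhibition of at least 50% after viability correction, with every replicate also passing that limit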;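 further: firefly luciferase signal divided by Alamar Blue viability fluorescence both relative to DMSO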
Active calls of the source: *; ? = inconclusive; nt = no result shown; [ ] = another dose, or the depositor's remark.

SMILES | PAX8 inh HTS | FN deposition inh | N-glyco inh | MLL AF4-AF9 inh | HIV Env fusion | EWS-Fli inh
CC(Sc1nc2ccccc2c(=O)n1CC1CCCO1)C(=O)N(C)Cc1ccccc1 (stereo not drawn) | 19.7 | 17.9 | -0.6 | 4.6 | 19.4 | 4.2
O=C(COc1ccccc1Cl)NCCC1=CCCCC1 | 11.1 | -4.1 | -1.5 | nt | 9.6 | nt
C[C@@H]1CCCCO[C@H](CN(C)S(=O)(=O)c2ccc(Cl)cc2)[C@H](C)CN([C@H](C)CO)C(=O)c2cc(NC(=O)c3ccncc3)ccc2O1 | 7.1 | 8.6 | nt | 5.6 | 20.9[16.7 µM] | 21.0
C[C@H](CO)N1C[C@H](C)[C@H](CN(C)CC2CCCCC2)Oc2ccc(NS(=O)(=O)c3ccc(Cl)cc3)cc2CC1=O | 106.3* | nt | nt | 12.7 | 12.4[16.7 µM] | -14.2
Cc1ccc(C)c(N2CCN(C(=O)CCS(=O)(=O)c3ccc4c(c3)NC(=O)C(C)S4)CC2)c1 (stereo not drawn) | 62.1* | 2.2 | -6.3 | 0.7 | 22.0 | nt
COC(=O)[C@]12C[C@H](CC(=O)N3CCN(C(=O)c4ccco4)CC3)C(=O)N(CCC3=CCCCC3)C1=C[C@H](C(C)(C)C)O[C@@H]2C | 36.5 | -2.3 | nt | 7.0 | 73.6* | 6.1
COc1ccc(-c2cc(NC=O)c3ncc(-c4cc(OC)c(OC)c(OC)c4)n3c2)cc1 | 71.6* | 4.4 | 13.9 | 2.3 | -103.2 | 42.4
C[C@@H]1CCCCO[C@@H](CN(C)CC2CC2)[C@H](C)CN([C@@H](C)CO)C(=O)c2cc(NS(=O)(=O)c3ccc(Cl)cc3)ccc2O1 | -11.2 | nt | nt | 9.2 | -30.6[16.7 µM] | -4.7
COc1ccc(/C=C/c2nc3ccccc3c(=O)o2)cc1 | 84.2* | 11.9 | -23.7 | 1.8 | 34.2 | 71.0*
CC(Sc1nc2ccccc2c(=O)n1C)C(=O)N(C)C1CCCCC1 (stereo not drawn) | 31.7 | -5.3 | -2.3 | 2.4 | 62.1* | 36.9
COc1ccccc1-c1cn(CC[C@H]2CC[C@H](NS(=O)(=O)c3ccccc3C)[C@@H](CO)O2)nn1 | 14.9 | 11.9 | nt | -9.9 | 6.8[16.7 µM] | 6.2
O=C(C[C@H]1C[C@@H]2c3cc(NS(=O)(=O)c4ccc(F)cc4)ccc3O[C@@H]2[C@@H](CO)O1)NCc1cc(F)ccc1F | nt | -1.2 | nt | 1.9 | nt | 13.8
Cc1ccc(S(=O)(=O)N2CCN(C(=O)CNC(=O)c3ccc(Br)o3)CC2)cc1 | 12.4 | -1.0 | 0.7 | -0.7 | 64.3* | 13.6
Cn1cnc(CCNC(=O)C[C@@H]2CC[C@H]3[C@@H](COC[C@H](O)CN3C(=O)Nc3ccccc3)O2)c1 | -5.8 | -7.3 | nt | 1.4 | nt | 2.6
CCN(CC)S(=O)(=O)c1cc(NC(=O)CCNC(=O)c2ccco2)ccc1C | 19.3 | 9.2 | 1.8 | -6.5 | 59.2* | 1.7
CCOc1ccc(NC(=S)NC23CC4CC(CC(C4)C2)C3)cc1 | 21.7 | -10.5 | -2.6 | -5.8 | 0.1 | 7.8
CO[C@H]1CN(C)C(=O)c2cc(NC(=O)C3CC3)ccc2OC[C@@H](C)N(C(=O)C2CCCCC2)C[C@@H]1C | nt | 5.6 | nt | -3.5 | nt | -0.3
CC[C@@H](C)[C@H](C(CC(=O)N1CCCC1[C@@H](OC)[C@H](C)C(=O)N[C@H](Cc1ccccc1)c1nccs1)OC)N(C)C(=O)[C@H](NC(=O)[C@@H](C(C)C)N(C)C)C(C)C (stereo partly drawn) | 81.6* | -9.6 | 4.4 | -0.2 | -93.2 | 29.7
COc1ccc2c3c(n(C)c2c1)[C@H](CO)N(Cc1ccncc1)CC31CCN(C(=O)C2CCCCC2)CC1 | 4.5 | nt | nt | 30.6* | nt | 11.4
CNC[C@@H]1Oc2c(NC(=O)c3ccncc3)cccc2C(=O)N([C@@H](C)CO)C[C@@H]1C | -21.4 | -0.9 | nt | 1.5 | 5.0[16.7 µM] | 3.1
CN1c2ccc(-c3cccc(C#N)c3)cc2[C@@H]2[C@@H](CCN2C(=O)NC2CCCC2)[C@H]1CO | 26.1 | 4.1 | nt | 7.6 | 6.6[16.7 µM] | 1.4
CCN(CC)S(=O)(=O)c1cc([N+](=O)[O-])ccc1NNC(=O)Nc1ccccc1OC | 9.1 | 0.1 | -5.3 | nt | -38.1 | nt
Fc1ccc(-n2nnnc2-c2cnc(-c3cccs3)nc2C(F)(F)F)cc1 | nt | nt | -6.6 | nt | 76.9* | nt
CN(Cc1ccco1)c1ncnc2ccc(-c3ccc4c(c3)OCO4)cc12 | 5.6 | 1.1 | -7.5 | -6.1 | nt | 3.4
O=[N+]([O-])c1cc(-c2ccccc2)cc([N+](=O)[O-])c1O | nt | 3.5 | -0.7 | -0.6 | 1.5 | -1.1
SMILES | PAX8 inh HTS | FN deposition inh | N-glyco inh | MLL AF4-AF9 inh | HIV Env fusion | EWS-Fli inh
C[C@H](CO)N1C[C@H](C)[C@H](CN(C)C(=O)c2ccncc2)OCCCC[C@H](C)Oc2ccc(NS(=O)(=O)c3ccc(Cl)cc3)cc2C1=O | 3.5 | -11.2 | nt | -2.8 | -13.1[16.7 µM] | -3.1
CCc1nc(N)nc(N)c1-c1ccc(N(C)Cc2ccccc2)c([N+](=O)[O-])c1 | 38.4 | 2.2 | -8.5 | -1.9 | 20.2 | 55.6*
N#C[C@@H]1[C@H](c2ccc(-c3cccc(F)c3)cc2)[C@H](CO)N1C(=O)NC1CCCC1 | 3.4 | 0.8 | nt | -0.9 | 65.1*[16.7 µM] | 15.2
CC=Cc1ccc2n(c1=O)C[C@H]1[C@H](CO)[C@@H](C(=O)N3CCc4ccccc4C3)N[C@@H]21 (mixture of isomers) | nt | nt | nt | -0.6 | nt | 0.3
CCCC(=O)Nc1ccc2c(c1)OC[C@H](C)N(Cc1ccccc1)C[C@H](C)[C@@H](OC)CN(C)C2=O | nt | 1.0 | nt | 0.8 | nt | -2.1
C[C@@H]1CN([C@H](C)CO)C(=O)c2cc(NC(=O)Nc3ccc(F)cc3)ccc2O[C@@H](C)CCCCO[C@@H]1CN(C)Cc1ccc(C(F)(F)F)cc1 | 93.4* | -5.2 | nt | 1.0 | 57.4*[16.7 µM] | 6.7
O=C(C1CCC1)N1CC(=O)N2[C@@H](CO)[C@H](c3ccc(C#Cc4cccc(F)c4)cc3)[C@@H]2C1 | -4.8 | 7.3 | nt | -3.8 | nt | -4.3
CCOc1ccc(/C=C2\SC(=S)N(CCC(=O)O)C2=O)cc1 | -5.6 | -2.0 | -4.8 | nt | ? | 72.8*
C[C@@H]1CCCCO[C@@H](CN(C)Cc2ccc(Cl)c(Cl)c2)[C@H](C)CN([C@H](C)CO)C(=O)c2cc(NS(=O)(=O)c3ccc(F)cc3)ccc2O1 | 84.5* | -0.7 | nt | 4.2 | 29.9[16.7 µM] | 26.5
Oc1ccc(-c2nc(-c3ccc(F)cc3)c(-c3ccncc3)[nH]2)cc1 | 44.7 | -0.2 | 0.3 | 2.3 | 57.1* | 16.5
Cc1[nH]c(C)c(C(=O)/C=C/c2ccc([N+](=O)[O-])cc2)c1C | 2.0 | 4.3 | 42.1* | 3.7 | -53.6 | 63.2*
